Screening results (PubChem BioAssay)
ERAP1 inh: human ERAP1 aminopeptidase inhibitors, primary screen, biochemical, single point, plate reader. Endoplasmic reticulum aminopeptidase 1 (Homo sapiens), Q9NZ08. 340,000 compounds, 0.15% hits. recombinant ERAP1, Leu-AMC fluorescence, 60 min. AID 652197, 2013. inhibition, % at 10.7 µM;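 active = mean replicate inhibition of at least 30%, or all replicates individually reaching that 30% level; inactive = mean below 30% and not every replicate reaching it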
DENV2 CPE rescue: inhibitors of DENV2 cytopathic effect, primary screen, cell-based, plate reader, single concentration; 350,000 compounds, 1.7% hits; CPE inhibition, % at 9.99 µM; DENV2-infected cells, cytopathic effect rescue; in the data active = CPE inhibition above about 20%, passing the limit was not always enough; tested in BHK-21 cells
S100A4 MyoIIA: inhibitors of S100A4-myosin IIA peptide binding, primary screen, biochemical, fluorescence polarization, TAMRA-MyoIIA peptide; inhibition, % at 10.7 µM; 360,000 compounds, 0.14% hits; AID 652163, 2013;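 active = mean inhibition of at least 70% across replicates, with every replicate also reaching that level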
Target sequence (P26447 whole entry, looked up): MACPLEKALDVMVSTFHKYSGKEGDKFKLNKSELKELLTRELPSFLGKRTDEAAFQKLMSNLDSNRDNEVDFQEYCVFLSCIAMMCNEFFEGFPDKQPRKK
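Test system: S100A4 monomer protein; Medium: HEPES pH 7.2 with CaCl2, KCl, NaCl, DTT, Triton; Probe or stimulus: TAMRA-labelled myosin IIA heavy-chain peptide probe, 5 nM; Doses: one dose per compound; Times: polarization read 5 min after assay mix addition, stable 5–60 min; Benchmarks: neutral control DMSO, positive control TFP.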
SIRT5 inh: SIRT5 desuccinylase inhibitors, primary screen, biochemical, fluorescence imaging, single point, set 5; inhibition, % at 15 µM; NAD-dependent protein deacylase sirtuin-5, mitochondrial (Homo sapiens), Q9NXA8; Purified SirT5, succinyl-peptide AMC, trypsin-coupled fluorescence; 330,000 compounds, 1.1% hits; AID 652115, 2013; in the data active = inhibition above about 15%
Target sequence (Q9NXA8 whole entry, looked up): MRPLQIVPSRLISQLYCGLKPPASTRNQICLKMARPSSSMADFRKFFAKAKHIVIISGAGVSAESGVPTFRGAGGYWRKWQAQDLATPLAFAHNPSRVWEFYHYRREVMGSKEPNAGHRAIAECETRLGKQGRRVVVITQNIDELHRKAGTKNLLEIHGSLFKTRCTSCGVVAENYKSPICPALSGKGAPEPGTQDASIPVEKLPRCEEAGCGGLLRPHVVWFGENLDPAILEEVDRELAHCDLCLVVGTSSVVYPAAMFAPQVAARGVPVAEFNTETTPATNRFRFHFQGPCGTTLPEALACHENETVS
CAL PDZ FP-1: CAL PDZ peptide-binding inhibitors, primary screen, biochemical, fluorescence polarization, Cer-tagged CAL PDZ, HTS | purified CAL PDZ, TMR-peptide fluorescence polarization, 1 h | inhibition, % at 20 µM | 330,000 compounds, 0.02% hits | AID 504414, 2011;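 active = highest replicate inhibition of at least 40%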
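System: tagged CAL PDZ domain. Schedule: 1 h room-temperature incubation prior to read. Signal: fluorescence polarization (mP). Measure: percent inhibition from loss of millipolarization.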
CAL PDZ FP-2: untagged CAL PDZ binding inhibitors, primary screen, biochemical, fluorescence polarization, HTS; Golgi-associated PDZ and coiled-coil motif-containing protein (Homo sapiens), Q9HD26; purified CAL PDZ, TMR-peptide fluorescence polarization, 1 h; inhibition, % at 24.9 µM; 300,000 compounds, 0.92% hits; AID 602252, 2012;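 active = mean inhibition of at least 30% with at least half of replicates also reaching 30%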
Hits are given with their value; . = inactive; ? = inconclusive; / = no result shown; ! = a repeat was not active. In the library only some 2.9% were active in any assay of this set; here they are far more common.

SMILES | ERAP1 inh | DENV2 CPE rescue | S100A4 MyoIIA | SIRT5 inh | CAL PDZ FP-1 | CAL PDZ FP-2
COc1ccc(-c2oc3ccc(-c4cc(OC)c(OC)c(OC)c4)cc3c2-c2ccc(OC)nc2)cc1 | . | 80 | . | / | . | .
Cc1ccccc1OCC(=O)NCCNC(=O)c1ccccn1 | . | . | . | 30 | . | .
C[C@H](NC(=O)N(C)C[C@@H]1OCc2ccccc2-c2ccccc2C(=O)N([C@@H](C)CO)C[C@@H]1C)c1ccccc1 | . | . | . | . | / | /
O=C(C[C@H]1CC[C@@H]2[C@H](COC[C@@H](O)CN2S(=O)(=O)c2ccc(Cl)cc2)O1)NCCN1CCCC1 | . | . | . | . | / | /
COc1ccc(CN(C)C[C@H]2Oc3ccc(NC(=O)C4CCCCC4)cc3CC(=O)N([C@H](C)CO)C[C@H]2C)cc1 | . | . | . | . | / | /
CCCCN(C(=O)c1ccccc1OCc1ccc(F)cc1)c1c(N)n(CC(C)C)c(=O)[nH]c1=O | . | 66 | . | . | . | .
COC(=O)C(CC#Cc1ccc2c(c1)[C@]1(C(=O)N2)[C@H](C(=O)NC[C@H](O)c2ccccc2)[C@H]2C(=O)O[C@H](c3ccccc3)[C@H](c3ccccc3)N2[C@@H]1c1ccccc1OCCO)C(=O)OC | . | . | . | 19 | / | /
CCCCOC(=O)CCN1C(=O)/C(=C2\SC(=S)N(CCC(=O)OCCCC)C2=O)SC1=S | . | 75 | . | / | . | .
COc1ccc(C#Cc2cnc3c(c2)C(=O)N([C@H](C)CO)C[C@H](C)[C@H](CN(C)C(=O)CN(C)C)O3)cc1 | . | . | . | . | / | /
CCSc1nc(O)cc(=O)[nH]1 | . | . | . | . | . | .
C[C@H]1CN([C@@H](C)CO)C(=O)c2cc(Br)cnc2O[C@H]1CN(C)C(=O)c1ccccc1F | . | ? | 138.8 | . | / | /
O=C(Nc1cccc(C(=O)O)c1)/C(=C\c1ccco1)NC(=O)c1ccccc1 | . | 50 | . | . | . | .
CC(=O)c1ccc2c(c1)C1C=CCC1C(c1ccncc1)N2 (stereo unspecified) | / | / | / | / | . | .
COc1ccccc1C(=O)Nc1ccnn1C1CCN(C(=O)c2cnsn2)CC1 | . | ? | . | . | . | .
COc1ccc(CCNC(=O)[C@H](CCSC)NC(=O)N2CCn3c2nc2ccccc23)cc1OC | . | . | . | . | . | .
CSc1ccccc1C(=O)NCCCn1ccnc1 | . | . | . | . | . | 61
Cc1cc(=O)oc2c(CN3CCN(C)CC3)c(O)c(Cl)cc12 | 86.5 | / | . | . | . | .
CC(C)C(NC(=O)c1ccccc1Br)c1ccccc1 (stereo unspecified) | . | . | . | . | . | .
COC(=O)C[C@@H]1C[C@H]2c3cc(NC(=O)NC4CCCCC4)ccc3O[C@H]2[C@H](CO)O1 | . | . | . | . | / | /
Cc1cccc(NC(=O)CSc2nnc(-c3n[nH]c4ccccc34)o2)c1 | . | . | . | 16 | . | .
CS(=O)(=O)N1[C@H](C(=O)NCCc2ccncc2)[C@@H](CO)[C@@H]2Cn3c(ccc(C4=CCCC4)c3=O)[C@@H]21 | . | . | . | . | / | /
Cc1ccccc1S(=O)(=O)N1CC[C@@H]2[C@H](CO)Nc3ccc(-c4ccc(C#N)cc4)cc3[C@@H]21 | . | 25 | . | . | / | /
